# Experimental data pooled from the literature.
# Compare with care: the assays were run in different laboratories.
# RPS6KA4 N-terminal kinase domain: Ribosomal protein S6 kinase alpha-4, N-terminal kinase domain (RPS6KA4, Homo sapiens, UniProt O75676)
# RPS6KA4: Ribosomal protein S6 kinase alpha-4 (RPS6KA4, Homo sapiens, UniProt O75676)
# RPS6KA4 C-terminal kinase domain: Ribosomal protein S6 kinase alpha-4, C-terminal kinase domain (RPS6KA4, Homo sapiens, UniProt O75676)
Structure (SMILES),target,effect on,mode,technique,concentration,endpoint,result
O=C(Nc1cccnn1)N1CCC(=Cc2cccc(Oc3ccc(C(F)(F)F)cn3)c2)CC1,RPS6KA4 N-terminal kinase domain,cell-free assay,,competition with immobilised ligand,1 µM,remaining binding,98%
c1ccc(CNc2nc(N3CCOc4ccccc43)nc3c2CCCC3)cc1,RPS6KA4 N-terminal kinase domain,target engagement in cells,inhibitor,chemoproteomics,20 mM,inhibition,2.6%
Cc1cc(NC(=O)c2cccc3cc(-c4cccc5[nH]nc(N)c45)ccc23)ccc1F,RPS6KA4,enzyme activity,inhibitor,,0.1 µM,activity vs control,103%
CCCOc1ccc(OC)c(F)c1C(=O)c1ccc(C(=O)N[C@@H]2CNC[C@H]2NC(=O)c2ccc3[nH]ncc3c2)cc1,RPS6KA4,enzyme activity,inhibitor,,10 µM,remaining activity,4%
Nc1ncnc2occ(-c3ccc(NC(=O)Nc4cc(C(F)(F)F)ccc4F)cc3)c12,RPS6KA4 C-terminal kinase domain,cell-free assay,inhibitor,,20 µM,remaining signal,68%
Cn1cncc1C1=CN(c2ncnc3[nH]cnc23)CCS1,RPS6KA4,enzyme activity,inhibitor,radiometric,2 µM,inhibition,75.5%
COc1cccc2c(NCc3ccccc3)nc(-n3c(N)nc4ccccc43)nc12,RPS6KA4 N-terminal kinase domain,target engagement in cells,inhibitor,chemoproteomics,20 mM,inhibition,7.3%
CN1CC(Oc2cnc(C#N)cc2-c2ccn3nc(NC(=O)C4CC4)cc3c2)C1,RPS6KA4,enzyme activity,inhibitor,,1 µM,inhibition,-1%
CC(C)(C)c1nc2c(s1)c1nc(N)ncc1c1ccc(NS(=O)(=O)c3c(F)cccc3F)c(F)c12,RPS6KA4,enzyme activity,inhibitor,radiometric,1 µM,remaining activity,84%
Cc1cnc(NC2CCOCC2)nc1-n1cnc(C(=O)NC(CN)c2cc(F)cc(Cl)c2)c1 (stereo not shown),RPS6KA4,enzyme activity,inhibitor,radiometric,1 µM,remaining activity,80%
CN(C)c1nccc(-c2cnn3ncccc23)n1,RPS6KA4 C-terminal kinase domain,binding,,competition with immobilised ligand,1 µM,remaining binding,84%
C[C@H](NC(=O)c1cnc2n1[C@](C)(Cc1ccc(C#N)cc1)C(=O)N2c1cc(Cl)c(F)c(Cl)c1)C(=O)NC1(c2ccccn2)CC1,RPS6KA4 C-terminal kinase domain,cell-free assay,,competition with immobilised ligand,1 µM,remaining binding,92%
CCN(CC)c1ccc(C2=NNC(=O)CC2C)cc1[N+](=O)[O-] (stereo not shown),RPS6KA4,enzyme activity,inhibitor,,10 µM,remaining activity,82%
O=C1Nc2ccc(Cl)cc2C1=Cc1cc(Cl)c(O)c(Cl)c1,RPS6KA4,cell-free assay,,,0.5 µM,remaining signal,98%
COc1cc2ncnc(Nc3ccc(Oc4ccccc4)cc3C)c2cc1OC,RPS6KA4,enzyme activity,inhibitor,,1 µM,inhibition,1%
Cc1ccc(Nc2nccc(N(C)c3ccc4c(C)n(C)nc4c3)n2)cc1S(N)(=O)=O,RPS6KA4,enzyme activity,inhibitor,,0.5 µM,remaining activity,102%
COc1cc(Cl)c(C(=O)N[C@@H](CN[C@H]2CC[C@@H](N)CC2)Cc2ccc(C#N)cc2)cc1-c1ccc(CN[C@H](C)c2ccc(C)cc2)o1,RPS6KA4,enzyme activity,inhibitor,,1 µM,remaining activity,77%
O=C1NC(=O)c2cc(Nc3ccc(F)cc3)c(Nc3ccc(F)cc3)cc21,RPS6KA4,cell-free assay,,,0.5 µM,remaining signal,102%
CO[C@H]1CC[C@H](CNc2ccc(S(=O)(=O)NC(=O)c3ccc(N4CCN(CC5=C(c6ccc(Cl)cc6)CC(C)(C)CC5)CC4)cc3Oc3cnc4[nH]ccc4c3)cc2[N+](=O)[O-])CC1,RPS6KA4 N-terminal kinase domain,cell-free assay,,competition with immobilised ligand,1 µM,remaining binding,95%
CC1CCCN1c1nccc(-c2cnn3ncccc23)n1 (stereo not shown),RPS6KA4 N-terminal kinase domain,binding,,competition with immobilised ligand,1 µM,remaining binding,99%
Cc1cc(C)c(-n2ccn3nc(-c4cccnc4)cc23)cc1NC(=O)c1cc(C#N)cc(S(F)(F)(F)(F)F)c1,RPS6KA4 C-terminal kinase domain,cell-free assay,,competition with immobilised ligand,0.1 µM,remaining binding,79.3%
Cc1sc(C(=O)NC2COC2)cc1-n1cc(NC(=O)Nc2c(F)cccc2Cl)cn1,RPS6KA4,enzyme activity,inhibitor,,10 µM,remaining activity,105%
Cc1cc(-n2nc(Cc3cc(F)cc(C(F)(F)F)c3)nc2C)ccc1C(N)=O,RPS6KA4 N-terminal kinase domain,cell-free assay,,competition with immobilised ligand,1 µM,remaining binding,95%
N[C@H]1CCN(c2nccc(-c3cnn4ncccc34)n2)C1,RPS6KA4 N-terminal kinase domain,binding,,competition with immobilised ligand,1 µM,remaining binding,91%
CC(C)CC(=O)N1CCc2nc(-c3ccc(Br)cc3)nc(N(C)Cc3ccccc3)c2C1,RPS6KA4 N-terminal kinase domain,cell-free assay,,competition with immobilised ligand,0.1 µM,remaining binding,74%
CC/C(=N\NC(=O)NCc1cccc(O)c1)c1ccc(O)c(C)c1O,RPS6KA4,enzyme activity,inhibitor,,0.1 µM,inhibition,59.4%
C[C@@H]1CCN(c2nccc(-c3cnn4ncccc34)n2)C1,RPS6KA4 N-terminal kinase domain,binding,,competition with immobilised ligand,1 µM,remaining binding,60%
CC(=O)C1=C(C)N(c2cccc(C(F)(F)F)c2)C(=O)N[C@@H]1c1ccc(C#N)nc1,RPS6KA4 C-terminal kinase domain,cell-free assay,,competition with immobilised ligand,1 µM,remaining binding,78.8%
COc1cc2c(N3CCN(C(=O)Nc4ccc(OC(C)C)cc4)CC3)ncnc2cc1OCCCN1CCCCC1,RPS6KA4,cell-free assay,,,0.5 µM,remaining signal,120%
CCS(=O)(=O)c1cc2cc(C[C@@](O)(CC(C)(C)c3ccc(F)cc3C(N)=O)C(F)(F)F)[nH]c2cn1,RPS6KA4 N-terminal kinase domain,cell-free assay,,competition with immobilised ligand,1 µM,remaining binding,78%
Cc1ccc(C(=O)Nc2ccc(CN3CCN(C)CC3)c(C(F)(F)F)c2)cc1C#Cc1cnc2cccnn12,RPS6KA4,enzyme activity,inhibitor,,23.5 nM,activity vs control,100%
